Active and inactive are the calls of the source. The calls are words filed in the database; no cut-off is given here.
Experiments:
[1] = system: Trypanosoma cruzi; test: Antitrypanosomal activity against Trypanosoma cruzi Colombiana epimastigotes assessed as cell death at 25 uM after 2 days by MTT assay relative to control; format: functional
In short: (§1)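 Epimastigotes of each strain taken in exponential growth in BHI-tryptose with 5% FBS, 1 mL per well. Compounds added from DMSO and kept 2 days at 28 °C. Cells washed twice and resuspended in PBS-glucose (5.5 mM), then given 0.4 mg/mL MTT for 4 h at 28 °C. Lysis in SDS-isopropanol, OD read. Triplicate wells, six growth controls. PCyt taken against control, corrected for medium-only wells.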

[2] = system: Trypanosoma cruzi; test: Antitrypanosomal activity against Trypanosoma cruzi Tulahuen 2 epimastigotes assessed as growth inhibition at 25 uM after 5 days relative to control; format: functional; conditions: Tulahuen 2, 120 h, read-out: GI
In short: (§2)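 Epimastigotes grown axenically at 28 °C in BHI-tryptose + 5% FBS; a 10-day stationary culture was inoculated to 1 × 10⁶ cells/mL. Drug added from DMSO stock, final DMSO ≤0.4%, vehicle control. A600 read daily. PGI on day 5 corrects for day-0 absorbance, relative to control. […] Three independent experiments.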

[3] = system: Trypanosoma cruzi; test: Antitrypanosomal activity against Trypanosoma cruzi CL Brener clone epimastigotes assessed as cell death at 25 uM after 2 days by MTT assay relative to control; format: functional; in short: as §1
[4] = system: Leishmania braziliensis; test: Antileishmanial activity against Leishmania braziliensis MHOM/BR/00/LTB300 promastigotes assessed as cell death after 2 days by MTT assay; format: functional; conditions: MHOM/BR/00/LTB300, 48 h, read-out: ID50 (the source's name)
In short: (§3)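 Parasites in exponential growth, in BHI-tryptose + 5% FBS for T. cruzi or RPMI + 5% FBS for L. braziliensis, 28 °C, 24-well plates. Compounds in DMSO; miltefosine in ethanol. 2-day exposure, two PBS-glucose (5.5 mM) washes, then MTT 0.4 mg/mL for 4 h at 28 °C. SDS-isopropanol lysis, OD read. Triplicates, six growth controls.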

[5] = system: Trypanosoma cruzi; test: Antitrypanosomal activity against Trypanosoma cruzi Y epimastigotes assessed as cell death at 25 uM after 2 days by MTT assay relative to control; format: functional; in short: as §1
[6] = system: Trypanosoma cruzi; test: Antitrypanosomal activity against Trypanosoma cruzi Colombiana epimastigotes assessed as cell death after 2 days by MTT assay; format: functional; conditions: 48 h, read-out: ID50 (the source's name); in short: as §3
[7] = system: Trypanosoma cruzi; test: Antitrypanosomal activity against Trypanosoma cruzi CL Brener clone epimastigotes assessed as cell death after 2 days by MTT assay; format: functional; conditions: 48 h, read-out: ID50 (the source's name); in short: as §3
[8] = system: Trypanosoma cruzi; test: Antitrypanosomal activity against Trypanosoma cruzi Y epimastigotes assessed as cell death after 2 days by MTT assay; format: functional; conditions: 48 h, read-out: ID50 (the source's name); in short: as §3
[9] = system: Trypanosoma cruzi; test: Antitrypanosomal activity against Trypanosoma cruzi Tulahuen 2 epimastigotes assessed as growth inhibition after 5 days; format: functional; conditions: Tulahuen 2, 120 h, read-out: ID50; in short: as §2
[10] = system: Trypanosoma cruzi; test: Inhibition of mitochondrial dehydrogenase activity in Trypanosoma cruzi Y epimastigotes at 20 uM up to 120 mins by MTT assay
In short: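 Y-strain epimastigotes, 10⁶ per well in 500 μL medium, treated with 20 μM compound at 28 °C, untreated wells as time-matched controls. At each time point cells counted, then MTT (50 μL of 5 mg/mL in PBS) added for 4 h. Stopped with acidic isopropanol, A570 read. Activity given as percent of untreated control.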

[11] = Cytotoxicity against mouse J774 cells; format: cell-based; conditions: read-out: ID50 (the source's name)
[12] = Selectivity index, ratio of ID50 for mouse J774 cells to ID50 for Trypanosoma cruzi Tulahuen 2 epimastigotes; format: toxicity, cell-based; conditions: J774 cells versus Trypanosoma cruzi Tulahuen 2 epimastigotes, read-out: Selectivity Index
[13] = system: Trypanosoma cruzi; test: Antitrypanosomal activity against Trypanosoma cruzi CL Brener clone trypomastigotes in parasite infected BALB/c mouse blood assessed as parasite lysis at 250 ug/ml after 24 hrs relative to control; format: functional
In short: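 Blood from BALB/c mice 7 days post-infection, taken by cardiac puncture into 3.8% sodium citrate (7:3). Compounds dissolved in DMSO, diluted in PBS to 100 or 250 μg/mL. 10 μL mixed with 100 μL infected blood (~10⁶ parasites/mL), in triplicate. Shaken 10 min at RT, held 4 °C for 24 h. Parasites counted by microscopy; gentian violet 250 μg/mL as standard.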

[14] = system: Trypanosoma cruzi; test: Inhibition of mitochondrial dehydrogenase activity in Trypanosoma cruzi Y epimastigotes assessed as reduction of acetate excretion at 5 uM […] by NMR analysis
In short: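 Y-strain epimastigotes treated 2 days with 5 μM compound, 5 mL then centrifuged at 1500g for 10 min at 4 °C. Parasite-free supernatant stored at −20 °C. Before NMR, 0.3 mL supernatant mixed with 0.1 mL DMF (10 mM, internal standard) and 0.1 mL D₂O. Excreted metabolites compared with parasite-free medium control, expressed relative to DMF. Three experiments.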

[15] = system: Trypanosoma cruzi; test: Inhibition of mitochondrial dehydrogenase activity in Trypanosoma cruzi Y epimastigotes assessed as reduction of succinate excretion […] by NMR analysis

SMILES	inhibition of growth at 25 µM [2] [%]	IC50 [4] [µM]	IC50 [9] [µM]	CC50 [11] [µM]	selectivity ratio [12]	also measured
COC(=O)c1c(C)[n+]([O-])c2ccccc2[n+]1[O-]	24	> 50	–	–	–	Activity [1]: 60%; Activity [3]: 59%; Activity [5]: 0%
Cc1c(C(=O)c2ccccc2)[n+]([O-])c2cc(F)c(F)cc2[n+]1[O-]	92	20.4	4.2	–	–	Activity [1]: 98%; IC50 [6]: 4.5 µM; IC50 [7]: 16.2 µM; Activity [3]: 92%; Activity [5]: 89%; IC50 [8]: 18.3 µM
O=C(c1ccccc1)c1c(C(F)(F)F)[n+]([O-])c2ccccc2[n+]1[O-]	100	1	0.9	–	–	inhibition [10]: Active; Activity [1]: 100%; IC50 [7]: 3.1 µM; Activity [3]: 97%; Activity [5]: 100%; IC50 [8]: 4 µM
O=C(c1c(C(F)(F)F)[n+]([O-])c2ccccc2[n+]1[O-])N1CCN(c2ccc(Cl)cc2)CC1	100	–	0.79	8.25	10.4	–
O=C(c1ccc(Cl)cc1)c1c(C(F)(F)F)[n+]([O-])c2ccccc2[n+]1[O-]	100	–	1.6	8.5	5.3	–
CC(C)(C)C(=O)c1c(C(F)(F)F)[n+]([O-])c2cc(F)c(F)cc2[n+]1[O-]	100	–	4.9	16.2	< 0.6	–
CC(=O)c1c(C(F)(F)F)[n+]([O-])c2ccccc2[n+]1[O-]	100	–	3	8.55	2.8	–
CC(C)C(=O)c1c(C(F)(F)F)[n+]([O-])c2cc(F)c(F)cc2[n+]1[O-]	23.6	–	–	11.5	< 0.5	–
CCOC(=O)c1c(-c2ccccc2)[n+]([O-])c2cc(Cl)c(Cl)cc2[n+]1[O-]	99	3	11.3	–	–	Activity [1]: 100%; IC50 [7]: 16.4 µM; Activity [3]: 94%; Activity [5]: 100%; IC50 [8]: 7.1 µM
CC(C)(C)C(=O)c1c(C(F)(F)F)[n+]([O-])c2ccccc2[n+]1[O-]	26	–	–	8.7	< 0.3	–
CCCCCCCCCCCCCCCCOP(=O)([O-])OCC[N+](C)(C)C [MILTEFOSINE]	–	9	–	–	–	–
O=C(c1c(C(F)(F)F)[n+]([O-])c2ccccc2[n+]1[O-])N1CCN(c2ccccc2)CC1	100	–	0.76	9.51	12.5	–
O=C(c1ccco1)c1c(C(F)(F)F)[n+]([O-])c2ccccc2[n+]1[O-]	100	–	2.4	7.13	3	–
CC1CS(=O)(=O)CCN1/N=C/c1ccc([N+](=O)[O-])o1 (centres undefined) [NIFURTIMOX]	100	–	7.7	–	41	inhibition [10]: inactive; IC50 [6]: 3.4 µM; IC50 [7]: 4.9 µM; IC50 [8]: 9.7 µM
Cc1c(C(=O)Nc2ccccc2)[n+]([O-])c2ccccc2[n+]1[O-]	10	> 50	–	–	–	Activity [1]: 24%; Activity [3]: 32%; Activity [5]: 0%
O=C(c1cccc2ccccc12)c1c(C(F)(F)F)[n+]([O-])c2ccccc2[n+]1[O-]	100	–	1.4	7.92	5.5	–
O=C(c1cccs1)c1c(C(F)(F)F)[n+]([O-])c2ccccc2[n+]1[O-]	100	–	1.1	4.69	4.3	–
CN(C)c1ccc(C(=C2C=CC(=[N+](C)C)C=C2)c2ccc(N(C)C)cc2)cc1.[Cl-] [GENTIAN VIOLET]	–	–	–	–	–	Activity [13]: 100%
O=C(c1ccc(Cl)cc1)c1c(C(F)(F)F)[n+]([O-])c2cc(F)c(F)cc2[n+]1[O-]	100	–	2.5	–	–	–
CCOC(=O)c1c(-c2ccccc2)[n+]([O-])c2cc(Cl)ccc2[n+]1[O-]	88	–	12.5	–	–	–
Cc1c(Sc2ccccc2)[n+]([O-])c2cc(Cl)c(Cl)cc2[n+]1[O-]	93	1.4	6.5	–	–	inhibition [10]: Active; Activity [1]: 100%; IC50 [6]: 1.7 µM; IC50 [7]: < 1 µM; inhibition [14]: Active; Activity [3]: 98%; Activity [5]: 100%; IC50 [8]: 2.9 µM; inhibition [15]: Active

Source: ChEMBL document CHEMBL1773052, “3-Trifluoromethylquinoxaline N,N'-dioxides as anti-trypanosomatid agents. Identification of optimal anti-T. cruzi agents and mechanism of action studies” (J Med Chem, 2011)
